Screens from PubChem.
E-selectin induc = E-selectin induction on HUVECs; actives 0.37% (n = 260,000); activation, % at 7.58 µM; P16581; HUVEC E-selectin immunofluorescence imaging; normalized: neutral wells 0, TNF-alpha wells 100;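 active = mean E-selectin-positive cell signal at least 10% of the positive control, reached in at least 60% of replicates, without over 20% cell loss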
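assay system = HUVEC, human umbilical vein endothelial cells | input = 3,000 HUVEC seeded per well | medium = EGM-2 growth medium on 0.1% gelatin-coated wells | dosing = one compound dose added by pin transfer | signal = immunofluorescence imaging | read-out basis = % PE-positive cells | control set = TNF-alpha, DMSO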
SIRT5 block = blocks human SIRT5 desuccinylation of peptide; Q9NXA8; Purified SirT5, succinyl-peptide AMC, trypsin-coupled fluorescence; inhibition, % at 15 µM; actives 1.1% (n = 330,000); AID 652115; in the data active = inhibition above about 15%
FN deposit inh = fibronectin deposition inhibition; AH1F fibroblasts, Alexa488-fibronectin deposition fluorescence, overnight; inhibition, % at 12.6 µM; actives 0.086% (n = 350,000); AID 743247;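 active = mean inhibition across replicates of 30% or more, regardless of how many single replicates reach that level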
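Measured by – fluorescence 485/525 nm · System – AH1F fibroblast monolayer, labelled fibronectin deposition · Amount – 10000 cells per well · Buffer or medium – serum-reduced DMEM (2% serum) · Doses – single dose, pinned · Also added – fluorescent fibronectin at 24 nM final · Schedule – 1 h cell attachment, overnight exposure to compound and label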
C2C12 statin = protects C2C12 myotubes from simvastatin toxicity. ATP luminescence, 48 h; scaled: DMSO 0, geranylgeraniol control 100. rescue of ATP level, % at 7.49 µM. actives 0.78% (n = 330,000). AID 602340;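 active = mean ATP rescue above about 67%, or every replicate alone reaching that limit, limit read from the data, passing the limit was not always enough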;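 also: myotubes were challenged with 10 µM simvastatin during compound exposure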
rRNA inh HTS = inhibitors of bacterial rRNA selective over humanized ribosomes | E. coli WT GFP vs humanized-ribosome RFP mutants, fluorescence, 24 h; active compounds read low; DMSO median 0, no signal -100 | GFP signal change (wild-type ribosome), % (concentration not given with the values) | actives 1.6% (n = 350,000) | AID 720706;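 active = significant combined selectivity score with lowered wild-type GFP, culture density cut under 30%, mutant RFP and density less affected; inactive = any of these conditions unmet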
FGF22 binding = FGF22 (human) thermal shift binding; actives 1.5% (n = 340,000); recombinant FGF22 thermal shift, SYPRO orange fluorescence; percent of sucrose octasulfate shift, DMSO zero; Q9HCT0; activity (Tm shift, normalised), % at 9.99 µM;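 active = mean Tm shift, scaled 0 neutral to 100 positive control, at about 1.3% or above, every replicate too, limit read from the data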
Of the large screens only hits and unclear results are named; the others gave an inactive call. Hits are enriched below; roughly 4% of the tested compounds scored in any of these assays.

O=C1CC(SCCc2nc3ccccc3[nH]2)C(=O)N1c1ccc(Cl)cc1 (centres undefined)	none (no result: E-selectin induc, SIRT5 block, FN deposit inh, rRNA inh HTS, FGF22 binding)
CN(C)C(=O)C[C@@H]1C=C[C@H](NC(=O)C2CCOCC2)[C@@H](CO)O1	none (no result: C2C12 statin, FGF22 binding)
CC(=O)c1sc(NC(=O)CCCOc2ccc(Cl)cc2)nc1C	FGF22 binding 43 (no result: C2C12 statin)
O=C(Cc1ccccc1)N1C[C@@H]2[C@H](c3ccccc31)[C@H](CO)N2C(=O)Cc1ccccc1	none (no result: FN deposit inh)
CN(C=O)c1ccc(CSc2ccccc2)cc1	SIRT5 block 36, rRNA inh HTS -29
Cc1cc(C(F)(F)F)c2c(N)c(C(=O)NCc3ccc(Cl)cc3)sc2n1	FGF22 binding 43 (no result: SIRT5 block, C2C12 statin)
C/C=C/c1cnc2c(c1)C(=O)N([C@H](C)CO)C[C@H](C)[C@@H](CN(C)C(=O)Nc1c(C)noc1C)O2	none (no result: E-selectin induc, FN deposit inh)
O=C(CCN=C1NS(=O)(=O)c2ccccc21)OCC(=O)c1ccccc1Cl	SIRT5 block 16 (no result: FN deposit inh, C2C12 statin)
C[C@@H]1CN([C@H](C)CO)C(=O)c2cc(NS(=O)(=O)c3cn(C)cn3)ccc2O[C@@H]1CN(C)C(=O)Nc1ccccc1	none (no result: FN deposit inh, C2C12 statin)
Fc1ccc(-c2nn(-c3ccccc3)cc2CNCc2ccccc2)cc1	none (no result: C2C12 statin, FGF22 binding)
O=C(NCc1ccc(F)cc1)Nc1cccc(Cl)c1	FGF22 binding 44 (no result: E-selectin induc, C2C12 statin)
C[C@H](CO)N1C[C@H](C)[C@@H](CN(C)C(=O)NC2CCCCC2)Oc2ccc(NC(=O)Nc3ccc4c(c3)OCO4)cc2C1=O	none (no result: FN deposit inh)
O=C(CCN1CCCCC1)NNC(=S)NC(=O)c1ccc(Br)cc1	FGF22 binding 43 (no result: C2C12 statin)
CCOc1ccc(C(=O)Oc2cc(C)[nH]c(=O)c2[N+](=O)[O-])cc1	C2C12 statin 126.8 (no result: SIRT5 block)
CCCCCCCC/C=C\CCCCCCCC(=O)NCCO	none (no result: rRNA inh HTS)
C[C@@H]1CN([C@H](C)CO)C(=O)Cc2cc(NC(=O)Nc3ccc(F)cc3)ccc2O[C@@H]1CN(C)Cc1ccncc1	E-selectin induc 44.0 (no result: FN deposit inh)
C[C@@H]1CN([C@@H](C)CO)C(=O)c2cc(NC(=O)CCC(F)(F)F)ccc2O[C@H]1CN(C)Cc1ccc(C(F)(F)F)cc1	none (no result: FN deposit inh)
CC(=O)N(C)C[C@H]1Oc2ncc(C#C[C@H](C)O)cc2C(=O)N([C@H](C)CO)C[C@@H]1C	none
COCC#Cc1ccc([C@H]2[C@H]3CN(C(=O)Nc4ccc(F)cc4)CC(=O)N3[C@H]2CO)cc1	none (no result: FN deposit inh, C2C12 statin, FGF22 binding)
COc1ccc(CCNc2nc(=S)[nH]c3cc(OC)c(OC)cc23)cc1OC	FGF22 binding 43.5 (no result: E-selectin induc, C2C12 statin)
C[C@@H](O)C#Cc1ccc2c(c1)O[C@@H](CN(C)Cc1ccccc1)[C@@H](C)CN([C@@H](C)CO)S2(=O)=O	none
O=C(Cc1ccccn1)NCC[C@@H]1CC[C@@H](NC(=O)Nc2ccccc2)[C@H](CO)O1	none (no result: FN deposit inh)
O=C(c1cccnc1)N1CCCCN2[C@H](CO)[C@@H](c3ccc(C#Cc4ccccn4)cc3)[C@@H]2C1	SIRT5 block 31 (no result: FN deposit inh)
Cc1cccn2c(=O)c(C=Nc3ccc(Cl)cc3)c(NCCO)nc12	none (no result: E-selectin induc, SIRT5 block, rRNA inh HTS, FGF22 binding)
O=C(c1cc(F)c(F)c(F)c1F)N1CCN(C(=O)C2CCCO2)CC1 (centres undefined)	FGF22 binding 44 (no result: SIRT5 block, C2C12 statin)
C[C@@H]1CN([C@H](C)CO)C(=O)Cc2cc(NC(=O)C3CC3)ccc2O[C@H]1CN(C)Cc1ccncc1	none (no result: FN deposit inh)
CCCc1cc2c(=O)c(-c3cscn3)c(C(=O)OCC)oc2cc1O	FGF22 binding 43.4
COc1cccc(OC)c1OCCOc1ccc(C(=O)c2ccccc2)cc1	SIRT5 block 17.4 (no result: C2C12 statin)
